# Bioassay records from PubChem.
# RanGTP-Impb inh: inhibitors of RanGTP-importin-beta interaction, primary screen, biochemical, FRET, CFP-Ran, YFP-importin-beta, homogeneous; AID 2216; inhibition, % (no concentration beside the values); cell-free CFP-Ran/YFP-importin-beta FRET ratio; 1.1% of 300,000 active;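 active = more than half of the replicate wells show a fall in the fluorescence ratio signal beyond about 16%, limit read from the data, passing the limit was not always enough; inconclusive = exactly half of the replicate wells pass the set limit; inactive = fewer than half of replicates pass the limit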;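 note: 0% = DMSO wells and 100% = Ran loaded with GDP instead of GTP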
# Runt-CBFb FRET: inhibitors of human RUNX1 Runt domain binding to CBFb; Q01196+Q13951; Cerulean-Runt/Venus-CBFb FRET ratio 530/480, 1 h; inhibition, % at 20 µM; 0.46% of 220,000 active;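 active = inhibition over about 50% at 20 µM in the single-dose screen, limit read from the data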;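 note: 0% = DMSO wells and 100% = excess unlabeled CBFb competitor control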
#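 Assay system: Cerulean-Runt domain / Medium: Tris 50 mM pH 7.5, KCl, K2SO4, 0.01% BSA / Timing: protein complex preformed 1 h, compound exposure 1 h, room temperature, dark / Measured by: FRET, excitation 422 nm, emission at 530 and 480 nm / Evaluation: loss of energy transfer signal / Control set: 5 µM unlabeled CBFb as full-inhibition high control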
# p97 ATPase inh: blocks human p97 ATPase activity | P55072 | recombinant p97 ATPase, Kinase-Glo ATP luminescence, 3 h | inhibition, % at 8 µM | 0.42% of 220,000 active | AID 1481; in the data active = inhibition above about 15%;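 note: 0% = DMSO vehicle and 100% = wells lacking enzyme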
# Target sequence (P55072 whole entry, looked up): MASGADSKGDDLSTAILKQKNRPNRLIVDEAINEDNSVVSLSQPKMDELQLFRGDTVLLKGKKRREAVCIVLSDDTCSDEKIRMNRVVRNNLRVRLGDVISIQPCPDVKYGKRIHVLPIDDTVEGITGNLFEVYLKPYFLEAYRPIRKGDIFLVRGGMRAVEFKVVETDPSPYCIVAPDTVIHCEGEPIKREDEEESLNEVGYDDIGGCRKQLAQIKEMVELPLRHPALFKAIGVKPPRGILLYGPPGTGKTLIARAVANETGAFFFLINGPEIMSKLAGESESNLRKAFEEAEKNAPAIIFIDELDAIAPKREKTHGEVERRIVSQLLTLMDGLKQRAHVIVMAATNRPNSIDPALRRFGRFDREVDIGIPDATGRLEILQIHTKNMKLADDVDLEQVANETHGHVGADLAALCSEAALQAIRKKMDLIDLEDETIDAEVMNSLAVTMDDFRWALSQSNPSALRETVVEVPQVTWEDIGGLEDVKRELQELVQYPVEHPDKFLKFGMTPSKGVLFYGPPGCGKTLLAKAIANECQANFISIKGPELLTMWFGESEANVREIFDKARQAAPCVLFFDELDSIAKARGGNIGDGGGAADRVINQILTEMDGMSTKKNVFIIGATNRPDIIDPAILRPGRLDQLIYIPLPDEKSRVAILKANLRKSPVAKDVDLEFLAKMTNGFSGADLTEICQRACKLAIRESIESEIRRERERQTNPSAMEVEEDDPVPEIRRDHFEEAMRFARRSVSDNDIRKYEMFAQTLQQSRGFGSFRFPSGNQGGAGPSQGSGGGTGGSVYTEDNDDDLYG
# Runt-SMMHC FRET: inhibitors of human RUNX1 Runt domain binding to CBFb-SMMHC; inhibition, % at 20 µM; 0.74% of 220,000 active; Cerulean-Runt/Venus-CBFb-SMMHC FRET ratio 530/480, 1 h; Q01196+Q13951; AID 1434;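 active = mean inhibition across duplicate retests at 20 µM reaching about 50%, limit read from the data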;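 note: 0% = DMSO wells and 100% = wells with excess untagged CBFb-SMMHC; inhibitors lower the FRET ratio by blocking Runt binding to CBFb-SMMHC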
# Hck Nef HTS: blocks Nef-activated human Hck kinase; P08631; Recombinant Hck-YEEI plus Nef, Z-Lyte FRET kinase assay; inhibition, % at 20 µM; 0.68% of 220,000 active; AID 463187;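 active = Hck-Nef kinase inhibition above about 50%, limit read from the data; inactive = inhibition below that limit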;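 note: 0% = DMSO with Hck plus Nef and 100% = Hck alone without Nef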
# TbHK1 inh: T. brucei hexokinase 1 inhibition; AID 1430; recombinant TbHK1, G6PDH-coupled NADH A340; inhibition, % at 10 µM; 0.11% of 220,000 active;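 active = inhibition of 50% or more in the single-dose primary screen; inactive = inhibition below 50%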
# The depositor's hits bear a star; ? = inconclusive; nt = no result shown. An excerpt weighted towards active compounds, which were near 2.1% of everything screened.
SMILES,RanGTP-Impb inh,Runt-CBFb FRET,p97 ATPase inh,Runt-SMMHC FRET,Hck Nef HTS,TbHK1 inh
CCOC(=O)c1cc2c(=O)n3ccccc3nc2n(C(C)C)c1=NC(=O)c1ccco1,0,20,3,86*,106*,-10
COc1ccc(NC(=O)CCl)cn1,0,3,25*,-14,18,-13
O=C(N/N=C/c1coc2ccc(Cl)cc2c1=O)c1ccc(O)cc1,2,nt,nt,nt,nt,nt
CC(C)C[C@@H](CO)N1CCN(Cc2cccnc2)CCC1=O,-2,nt,nt,nt,nt,nt
Oc1ccc(N=Nc2ccccc2-c2nn[nH]n2)c(O)c1,0,nt,nt,nt,nt,nt
COc1ccccc1CCNC(=O)c1ccc(NC(=O)CC2SC(N3CCCC3)=NC2=O)cc1 (configuration not stated),0,nt,nt,nt,nt,nt
COc1ccc2nc(Nc3sc4c(c3C(N)=O)CCCC4)sc2c1,nt,45,0,67*,6,-10
Oc1csc(Cc2nc(-c3ccccc3F)cs2)n1,21*,5,1,-12,13,-3
COc1ccc2[nH]c(=O)c(CN(Cc3cccnc3)C(=S)NCC3CCCO3)cc2c1 (configuration not stated),1,0,4,-3,16,-13
CCOCCCn1c(=NC(=O)c2ccco2)c(C(=O)OCC)cc2c(=O)n3cccc(C)c3nc21,152*,12,-1,81*,133*,-30
O=C(NC1CCCCCC1)c1cc(=O)[nH]c2ccc(S(=O)(=O)N3CCOCC3)cc12,6,-3,3,5,-3,-14
Cc1ccc2nc3c(cc(C#N)c(=N)n3Cc3cccnc3)c(=O)n2c1,94*,nt,3,nt,16,-3
O=C(Cc1nc2ccccc2[nH]1)NCc1ccco1,35*,12,4,10,0,2
CC(Nc1nc(-c2ccc3c(c2)NC(=O)CO3)cs1)c1ccccc1 (configuration not stated),-2,0,3,-1,137*,-2
NC(=O)c1c(NC(=O)CN2C(=O)NC(Cc3ccccc3)C2=O)sc2c1CCC2 (configuration not stated),7,2,-5,-2,14,-16
CC1(C)CC2(CC(c3ccccc3F)c3ccc(O)c(O)c3O2)NC(=S)N1 (configuration not stated),-1,46,6,53,24,-3
O=C1OCCN1C(=O)[C@H]1[C@H](c2ccc(Cl)cc2)C(c2cccc(Cl)c2)=NN1c1ccccc1,30*,28,3,57,11,-9
Cc1ccc(CN2CCN(C(=O)CCN3C(=O)c4ccccc4C3=O)CC2)cc1,6,108*,3,5,0,-6
CC(C)OCCCN(C)C1CCN(S(=O)(=O)c2ccc(-c3cc(C(F)(F)F)no3)s2)CC1,1,nt,nt,nt,nt,nt
Cc1c(OCC(=O)NC2CCN(Cc3ccccc3)CC2)ccc2c3c(c(=O)oc12)CCC3,-2,nt,nt,nt,nt,nt
Cc1cccc(N2NC(=O)/C(=C/c3ccc(-c4ccc(Cl)c(C(=O)O)c4)o3)C2=O)c1,3,11,-1,7,39,8
COc1ccc(C(C[N+](=O)[O-])c2c(C)[nH]n(-c3ccccc3)c2=O)cc1 (configuration not stated),-1,nt,nt,nt,nt,nt
COc1ccc(-c2cc(=O)oc3cc(O)ccc23)cc1,-2,nt,nt,nt,nt,nt
CCN(CC)CCCNc1cc(C(F)(F)F)c(C#N)c2nc3ccccc3n12,117*,nt,nt,nt,nt,nt
Cc1cc(=O)n2c3ccccc3n(CC(O)CN3CCCCC3)c2c1C#N (configuration not stated),4,-1,2,-1,1,-27
SMILES,RanGTP-Impb inh,Runt-CBFb FRET,p97 ATPase inh,Runt-SMMHC FRET,Hck Nef HTS,TbHK1 inh
Cc1c(O)ccc2cc(S(=O)(=O)c3ccccc3)c(=O)oc12,132*,nt,nt,nt,nt,nt
O=c1cc(N2CCc3ccccc32)[nH]c(=O)n1-c1ccccc1,8,2,4,4,0,5
Oc1cc2c(cc1O)C1c3ccc(O)c(O)c3OCC1(O)C2 (configuration not stated),nt,63*,15*,59*,-164,12
CCOc1ccc2nc(SCC#N)c(C#N)cc2c1,-1,3,1,-8,1,1
COC(=O)c1scc2c(=O)cc(C(F)(F)F)[nH]c12,117*,10,-5,84*,-126,3
O=C1NC(=S)S/C1=C\c1coc2ccccc2c1=O,2,-2,4,-8,88*,-17
CCCC(=O)NC(Nc1ccccc1F)C(Cl)(Cl)Cl (configuration not stated),0,67*,-8,-4,-2,8
CC1CC(=O)N(CC(=O)NCc2ccccc2)c2ccccc2S1(=O)=O (configuration not stated),-5,nt,nt,nt,nt,nt
COc1cccc2c1nc(C)c1cc(C)oc12,33*,-1,-6,3,0,0
C=CCn1cc(/C=N/NC(=O)COc2cccc3cccnc23)c2ccccc21,-1,-4,2,-5,71*,-11
Cc1[nH]nc2c1C(c1ccc(O)cc1)C1=C(CC(C)(C)CC1=O)N2 (configuration not stated),-1,0,1,-1,30,-31
CCN(CC(=O)Nc1ccc2c(c1)OCCO2)C(=O)c1ccc(Cl)cc1Cl,-1,nt,nt,nt,nt,nt
Cc1cc(N)n2nc(C)c(-c3ccccc3)c2n1,?,95*,7,-11,2,-7
Cc1cc(C)n2nc(CC(=O)NNC(=O)COc3ccccc3)nc2n1,1,nt,nt,nt,nt,nt
CN1CC2(Cc3c1ccc1ccccc31)C(=O)OC(C)(C)OC2=O,-1,29,6,113*,19,6
O=C(Nc1ccc(N2CCOCC2)c(F)c1)c1cccs1,16*,nt,nt,nt,nt,nt
CC1(CCC(=O)N2CCCC(N3CCN(c4ccc(F)cc4)CC3)C2)CC1 (configuration not stated),8,nt,nt,nt,nt,nt
CCN(CC)c1ccc2cc(S(=O)(=O)c3ccc(C)cc3)c(=O)oc2c1,137*,4,2,79*,20,30
CCOCCCNC(=S)NCCCNc1nc2c(C)c(C)ccc2cc1C#N,nt,10,0,38,35,0
CCn1cc(C2C3=C(CC(C)(C)CC3=O)N(c3ccccc3)C3=C2C(=O)CC(C)(C)C3)c(C)n1,?,23,3,82*,8,-10
COCCNC(=O)/C(C#N)=C/c1ccc(N2CCOCC2)o1,50*,5,4,14,0,1
CCN(CC)c1ccc2c(Cl)c(Br)c(=O)oc2c1,43*,12,0,-14,11,4
COc1cc2ccc(=O)oc2c(O[C@@H]2O[C@H](CO)[C@@H](O)[C@H](O)[C@H]2O)c1O,119*,nt,nt,nt,nt,nt
NSc1nc(N)c2nc(-c3ccccc3)c(-c3ccccc3)nc2n1,36*,43,3,69*,20,-3
CC(=O)Nc1cccc(N/C=C(\C=O)c2nc3ccccc3o2)c1,1,26,1,66*,7,-25
